What was measured:
Cathepsin B (Bos taurus) [1] = biological target: Cathepsin B (Bos taurus) (UniProt P07688); assay: The apparent second-order rate constant for inactivation of bovine cathepsin B enzyme. Apparent rate constant was determined from repeats of Kobs vs [I] using at least 5 values of [I].
How it was run: (§1)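 Bovine spleen cathepsin B was activated with 10 mM dithiothreitol, and its active concentration was set by E-64 titration. Assays ran in 25 mM sodium acetate, 1 mM EDTA, pH 5.3, with 20% CH3CN and 80 μM Cbz-Lys-ONp, monitored at 326 nm. Inactivation was analysed by Kitz–Wilson, with kobsd from semilog plots of activity versus time.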

Papain (Carica papaya) [2] = biological target: T1, Papain (Carica papaya) (UniProt P00784); assay: The apparent second-order rate constant for inactivation of papain enzyme. Apparent rate constant was determined from repeats of Kobs vs [I] using at least 5 values of [I].
T1 sequence (whole entry): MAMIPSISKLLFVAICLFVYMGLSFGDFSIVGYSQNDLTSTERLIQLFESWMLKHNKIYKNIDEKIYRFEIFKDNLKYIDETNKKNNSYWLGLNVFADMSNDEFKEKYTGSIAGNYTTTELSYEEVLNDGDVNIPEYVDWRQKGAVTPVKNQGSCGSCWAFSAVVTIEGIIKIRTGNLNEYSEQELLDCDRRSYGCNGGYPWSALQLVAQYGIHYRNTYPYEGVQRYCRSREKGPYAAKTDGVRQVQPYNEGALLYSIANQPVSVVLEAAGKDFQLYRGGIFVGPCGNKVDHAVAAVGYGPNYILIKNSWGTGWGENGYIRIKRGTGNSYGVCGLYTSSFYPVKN
How it was run: (§2)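 Papain purified from mercuripapain on Hg-Sepharose, then activated with L-cysteine for 15 min at room temperature in 50 mM K2HPO4, 1 mM EDTA, pH 6.3. Assays used 50 μM Cbz-Gly-ONp in buffer with 20% CH3CN, followed at 340 nm and corrected for spontaneous hydrolysis. Analysis was by Kitz–Wilson, with kobsd taken from slopes of semilog activity-versus-time plots.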

Cathepsin B (Bos taurus) [3] = biological target: Cathepsin B (Bos taurus) (UniProt P07688); assay: Specificity constant is determined from the ratio of the inactivation rate constants (Kcat/Km)of the cathepsin B.
Papain (Carica papaya) [4] = biological target: T1, Papain (Carica papaya); assay: Specificity constant is determined from the ratio of the inactivation rate constants (Kcat/Km)of the papaine.
Papain (Carica papaya) [5] = biological target: T1, Papain (Carica papaya); assay: Specificity constant is determined from the ratio of the inactivation rate constants (Kcat/Km)of the papain
Cathepsin B (Bos taurus) [6] = biological target: Cathepsin B (Bos taurus) (UniProt P07688); assay: The apparent second-order rate constant for inactivation of bovine cathepsin B enzyme. Apparent rate constant was determined from repeats of Kobs vs [I] using at least 5 values of [I], where I=0.95 mM; how it was run: as §1
Cathepsin B (Bos taurus) [7] = biological target: Cathepsin B (Bos taurus) (UniProt P07688); assay: The apparent second-order rate constant for inactivation of bovine cathepsin B enzyme. Apparent rate constant was determined from repeats of Kobs vs [I] using at least 5 values of [I], where I=0.2 mM
How it was run: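 Bovine spleen cathepsin B, activated with 10 mM dithiothreitol, in 25 mM sodium acetate pH 5.3 with 1 mM EDTA and 20% CH3CN (v/v). Substrate 80 μM Cbz-Lys-ONp; hydrolysis followed at 326 nm (Δε 9060 M⁻¹ cm⁻¹). Enzyme concentration set by E-64 titration. Kitz–Wilson analysis: k_obsd from slopes of semilog plots of activity vs time.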

Papain (Carica papaya) [8] = biological target: T1, Papain (Carica papaya); assay: Specificity constant is determined from the ratio of the inactivation rate constants (Kcat/Km)of the papain.
Papain (Carica papaya) [9] = biological target: T1, Papain (Carica papaya); assay: The apparent second-order rate constant for inactivation of papain enzyme. Apparent rate constant was determined from repeats of Kobs vs [I] using at least 5 values of [I] where I=0.95 mM; how it was run: as §2

Structure (SMILES) | k2/Ki (Cathepsin B (Bos taurus) [1]) | k2/Ki (Papain (Carica papaya) [2]) | k cat/Km (Cathepsin B (Bos taurus) [3]) | other results
COC(=O)N(C)NC(=O)[C@H](Cc1ccccc1)NC(C)=O |  | 0.05 M⁻¹ s⁻¹ |  | 
CC(=O)N[C@@H](Cc1ccccc1)C(=O)NNC(=O)OCC(Cl)(Cl)Cl | 730 M⁻¹ s⁻¹ | 11800 M⁻¹ s⁻¹ | 730 M⁻¹ s⁻¹ | k cat/Km (Papain (Carica papaya) [4]): 11800 M⁻¹ s⁻¹
CCOC(=O)N(C)NC(=O)[C@H](Cc1ccccc1)NC(C)=O |  | 0.05 M⁻¹ s⁻¹ |  | 
CC(=O)N[C@@H](Cc1ccccc1)C(=O)NN(C)C(=O)OCC(Cl)(Cl)Cl |  | 12 M⁻¹ s⁻¹ |  | kobs/[I] (Cathepsin B (Bos taurus) [6]): 0.34 M⁻¹ s⁻¹
CC(=O)N[C@@H](Cc1ccccc1)C(=O)NNC(N)=O | 0 M⁻¹ s⁻¹ | 4 M⁻¹ s⁻¹ |  | 
CC(=O)N[C@@H](Cc1ccccc1)C(=O)NN(C)C(=O)Oc1ccccc1 |  | 110 M⁻¹ s⁻¹ | 18 M⁻¹ s⁻¹ | k obs / 1 (Cathepsin B (Bos taurus) [7]): 18; k cat/Km (Papain (Carica papaya) [4]): 110 M⁻¹ s⁻¹
CC(=O)N[C@@H](Cc1ccccc1)C(=O)N/N=C(/N)S |  | 0.03 M⁻¹ s⁻¹ |  | 
CC(=O)N[C@@H](Cc1ccccc1)C(=O)NNC(=O)OCCBr | 90 M⁻¹ s⁻¹ | 1250 M⁻¹ s⁻¹ |  | 
CC(=O)N[C@@H](Cc1ccccc1)C(=O)NNC(=O)OCCCl | 54 M⁻¹ s⁻¹ | 1150 M⁻¹ s⁻¹ |  | 
CC(=O)N[C@@H](Cc1ccccc1)C(=O)NN(Cc1ccccc1)C(=O)Oc1ccccc1 |  |  |  | kobs/[I] (Cathepsin B (Bos taurus) [6]): < 0.2 M⁻¹ s⁻¹; kobs/[I] (Papain (Carica papaya) [9]): 0.3 M⁻¹ s⁻¹

Second part, led by results:

k2/Ki (Cathepsin B (Bos taurus) [1]) | k2/Ki (Papain (Carica papaya) [2]) | k cat/Km (Cathepsin B (Bos taurus) [3]) | Structure (SMILES) | other results
310 M⁻¹ s⁻¹ | 30500 M⁻¹ s⁻¹ |  | CC(=O)N[C@@H](Cc1ccccc1)C(=O)NNC(=O)OCc1ccccc1 | 
7730 M⁻¹ s⁻¹ | 67600 M⁻¹ s⁻¹ | 7730 M⁻¹ s⁻¹ | CC(=O)N[C@@H](Cc1ccccc1)C(=O)NNC(=O)Oc1ccccc1 | k cat/Km (Papain (Carica papaya) [4]): 67600 M⁻¹ s⁻¹
 |  | 80000 M⁻¹ s⁻¹ | O=C(N[C@@H](Cc1ccccc1)C(=O)Oc1ccc([N+](=O)[O-])cc1)OCc1ccccc1 | k cat/Km (Papain (Carica papaya) [5]): 120000 M⁻¹ s⁻¹
 |  | 450000 M⁻¹ s⁻¹ | C[C@H](NC(=O)OCc1ccccc1)C(=O)Oc1ccc([N+](=O)[O-])cc1 | k cat/Km (Papain (Carica papaya) [5]): 800000 M⁻¹ s⁻¹
 | 47 M⁻¹ s⁻¹ |  | CCOC(=O)NNC(=O)[C@H](Cc1ccccc1)NC(C)=O | 
 | > 70000 M⁻¹ s⁻¹ |  | CC(=O)N[C@@H](Cc1ccccc1)C(=O)NNC(=O)Oc1ccc([N+](=O)[O-])cc1 | 
 |  | 776000 M⁻¹ s⁻¹ | NCCCC[C@H](NC(=O)OCc1ccccc1)C(=O)Oc1ccc([N+](=O)[O-])cc1 | k cat/Km (Papain (Carica papaya) [8]): 853000 M⁻¹ s⁻¹
0 M⁻¹ s⁻¹ | 1 M⁻¹ s⁻¹ |  | CC(=O)N[C@@H](Cc1ccccc1)C(=O)NNC(=O)Nc1ccc([N+](=O)[O-])cc1 | 
 | 55 M⁻¹ s⁻¹ |  | CC(=O)N[C@@H](Cc1ccccc1)C(=O)NNC(=O)OCC(C)C | 
 | 19 M⁻¹ s⁻¹ |  | COC(=O)NNC(=O)[C@H](Cc1ccccc1)NC(C)=O | 

Reference: ChEMBL document CHEMBL1131524, “Azapeptides as inhibitors and active site titrants for cysteine proteinases” (J Med Chem, 1998)
